Experimental data published in paper PMC9037209 (Journal of Enzyme Inhibition and Medicinal Chemistry, 2022).
Values after ≈ are worked out from the molar mass of the structure shown. Values joined by “and” are separate entries in the source; they are usually repeats but may differ in a detail not shown here. Equal values may be shown once. “Also recorded” adds a separate entry of the source. Read-outs that look alike come from different tables or passages of the source. Marks after values point to notes of the source that are not given here.

Experiments:
[1] = target: PNP from Helicobacter pylori strain 26695 (HpPNP) (Helicobacter pylori, UniProt P56463); test: Inhibition of H. pylori PNP, direct spectrophotometric phosphorolysis assay; format: biochemical; details: m7Guo variable substrate, 50 mM phosphate; for inhibition model describing the data: model chosen by F test / AIC; for alpha = Kiu/Kic: mixed inhibition model, 25 °C, pH 7.0
Sequence of PNP from Helicobacter pylori strain 26695 (HpPNP) (P56463 whole entry): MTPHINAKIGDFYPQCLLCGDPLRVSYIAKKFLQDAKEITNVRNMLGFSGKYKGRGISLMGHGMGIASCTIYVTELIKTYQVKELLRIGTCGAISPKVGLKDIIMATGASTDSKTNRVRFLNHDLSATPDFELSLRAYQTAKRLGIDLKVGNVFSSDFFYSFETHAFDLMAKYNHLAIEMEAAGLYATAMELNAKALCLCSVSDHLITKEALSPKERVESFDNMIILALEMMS

H. pylori strain 26695 [2] = test: Minimal inhibitory concentration; format: cell-based, Helicobacter pylori
Outline: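 Strain ATCC 26695 revived from glycerol stock on BHI agar with 10% FBS and 1% selective supplement. Twofold compound dilutions (DMSO or water stocks) mixed 1:1 with inoculated double-strength BHI (20% FBS, 2% supplement; ~0.05 OD600, 4×10^4 CFU/mL final). Shaken at 120 rpm, 37 °C, microaerophilic; OD600 read at 0, 4, 8 and 24 h. Viability checked with Christensen's urea broth (4 h, aerobic, 37 °C). MIC taken at ≥90% inhibition; triplicates, kanamycin and DMSO controls.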

[3] = Solubility: concentration of dissolved inhibitor in filtered supernatants; format: physicochemical; details: for solubility: water, kinetic from dmso stock; for maximal tested concentration of the fully dissolved compound: in the cell culture experiment, filtered supernatant
Outline: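 DMSO stocks (10 mM) diluted with water to the planned concentrations. Precipitate removed with sterile 0.22 µm syringe filters. Dissolved concentration in the filtrate measured by UV absorbance: ε261 10,900 M−1 cm−1 for the 6-benzyloxy analogue, ε299 18,000 M−1 cm−1 for 6-benzylthio analogues.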

H. pylori PNP = details: read-out: inhibition constant; competitive vs. nucleoside substrate; cited from earlier work
H. pylori strain 26695 [4] = details: cited from earlier work
H. pylori 26695 strain = test: Checkerboard assay of 6BnS-2Cl-Pu with metronidazole; format: cell-based, Helicobacter pylori; details: single agent, concentration giving about 90% inhibition or more
Outline: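 Sub-MIC checkerboard against strain 26695 with metronidazole (range chosen from the EUCAST MIC). Test-compound gradient 3.0–10.0. Single agents added at 2× and combinations at 4× each, with inoculated double-strength BHI (~0.05 OD600, 4×10^4 CFU/mL final). Shaken at 120 rpm, 37 °C, microaerophilic. […] FICI = MICA/MICa + MICB/MICb.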

[5] = Helicobacter pylori, 26695, 24 h

For Clc1nc(Cl)c2[nH]cnc2n1 [2,6-diCl-Pu, 2,6-dichloropurine], the “inhibition model describing the data” value [1] was “non-competitive”, the “alpha = Kiu/Kic” value [1] was 1.17 ± 0.44 and the MIC (H. pylori strain 26695 [2]; Helicobacter pylori, 26695) was 2500 µM (≈ 473 µg/mL). The MIC (H. pylori strain 26695 [2]; [5]) was 2500 µM (≈ 473 µg/mL), the “solubility in water” value ([3]; 10 mM stock in milli-Q water and 2-fold dilutions, no precipitate) was “good solubility in water; also recorded: well soluble in water” and the solubility [3] was 236 µg/mL and 1250 µM.

In the case of Clc1nc(OCc2ccccc2)c2[nH]cnc2n1 [6BnO-2Cl-Pu, 6-benzyloxy-2-chloropurine], the “inhibition model describing the data” value [1] is reported as “mixed inhibition model”, the “alpha = Kiu/Kic” value [1] is reported as 0.25 ± 0.12 and the “maximal tested concentration of the fully dissolved compound” value [3] is reported as 0.095 mM. For the same molecule, the solubility [3] was 25 µg/mL and 95 µM.

For Clc1nc(SCc2ccccc2)c2[nH]cnc2n1 [6BnS-2Cl-Pu, 6-benzylthio-2-chloropurine], the “inhibition model describing the data” value [1] was “probably a mixed type”, the “alpha = Kiu/Kic” value [1] was 0.16 ± 0.15 and the MIC (H. pylori strain 26695 [2]; [5]) was 69 µg/mL and 250 µM. The “H. pylori 26695 cell culture growth inhibition” value (H. pylori strain 26695 [2]; solution prepared as 0.25 mM but partially precipitated) was “full inhibition; also recorded: Complete growth inhibition”, the “maximal tested concentration of the fully dissolved compound” value [3] was 0.040 mM and the solubility [3] was 11.1 µg/mL and 40 µM.

For c1ccc(CSc2ncnc3nc[nH]c23)cc1 [6BnS-Pu, 6-benzylthiopurine], the “inhibition model describing the data” value [1] was “non-competitive”, the “alpha = Kiu/Kic” value [1] was 1.07 ± 0.27 and the MIC (H. pylori strain 26695 [2]; [5]) was 48 µg/mL and 200 µM. The “H. pylori 26695 strain growth inhibition” value (H. pylori strain 26695 [2]; prepared as 200 µM but partially precipitated) was “completely inhibited” and the solubility [3] was 21 µg/mL and 85 µM.

In the case of Nc1ncnc2c([C@@H]3O[C@H](CO)[C@@H](O)[C@H]3O)[nH]nc12 [Formycin A], the Ki (H. pylori PNP) is given as 14 ± 1.7 µM.

For NC[C@H]1O[C@H](O[C@H]2[C@H](O)[C@@H](O[C@H]3O[C@H](CO)[C@@H](O)[C@H](N)[C@H]3O)[C@H](N)C[C@@H]2N)[C@H](O)[C@@H](O)[C@@H]1O [kanamycin, Kanamycin], the “% of H. pylori cell culture inhibition” value (H. pylori strain 26695 [2]; 25 µg/mL (52 µM), positive control, not the maximal solubility) is given as 92–96%, the MIC (H. pylori strain 26695 [4]) is given as 0.5–64^f µg mL^−1 and the MIC (H. pylori strain 26695 [4]; converted from literature value) is given as 1.1 to 132 µM.

In the case of Cc1ncc([N+](=O)[O-])n1CCO [metronidazole], the “MIC taken for FICI calculation” value (H. pylori 26695 strain) is given as 2 µg/mL, the MIC (H. pylori strain 26695 [4]; EUCAST) is given as 8^f µg mL^−1 and the MIC (H. pylori strain 26695 [4]; converted from EUCAST value) is given as 47 µM (≈ 8.04 µg/mL).
